Test results reported in ChEMBL document CHEMBL5149984, “Discovery of HN37 as a Potent and Chemically Stable Antiepileptic Drug Candidate” (J Med Chem, 2021).

Assays:
[1] = Cmax in Kunming mouse plasma at 5 mg/kg, po measured upto 24 hrs by LC-MS/MS method; type: ADME, organism-based; parameters: dose 5 mg/kg, time < 24 hrs, route po
Summary of the method: (§1)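 KM male mice (18−24 g), fasted 12 h before and 2 h after dosing. HN37 given orally at 5 mg/kg in 5% DMSO/5% Tween 80/90% saline, or iv at 2 mg/kg after dilution in saline with 1% Tween 80; n = 3 per time point. Blood sampled 0.25–24 h (from 0.083 h after iv); whole brain taken after oral dosing. Plasma and brain extracted with acetonitrile, quantified by LC−MS/MS; AUC0−t by trapezoidal method.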

[2] = AUC(0 to t) in Kunming mouse brain at 5 mg/kg, po measured upto 24 hrs by LC-MS/MS method; type: ADME, organism-based; parameters: dose 5 mg/kg, time < 24 hrs, route po; summary of the method: as §1
[3] = AUC(0 to t) in Kunming mouse plasma at 2 mg/kg, iv measured upto 24 hrs by LC-MS/MS method; type: ADME, organism-based; parameters: time < 24 hrs, dose 2 mg/kg, route iv; summary of the method: as §1
[4] = Cmax in Sprague-Dawley rat blood at 6 mg/kg, po measured upto 24 hrs by LC-MS/MS method; type: ADME, organism-based; parameters: time < 24 hrs, dose 6 mg/kg, route po
Summary of the method: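 Male SD rats (180−220 g) given single oral doses of 2, 6 and 20 mg/kg; handled as in the mouse PK study (fasted 12 h before and 2 h after dosing, 5% DMSO/5% Tween 80/90% saline formulation). In a separate 6 mg/kg p.o. set, blood and brain were sampled together. Plasma and brain levels by LC−MS/MS.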

[5] = AUC(0 to t) in Sprague-Dawley rat at 20 mg/kg, po measured upto 24 hrs by LC-MS/MS method; type: ADME, organism-based; parameters: dose 20 mg/kg, time < 24 hrs, route po; details: in vivo
Summary of the method: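 Male SD rats (180−220 g) dosed orally at 2, 6 or 20 mg/kg in escalating fashion, handled as in the mouse study: 12 h fast, acetonitrile extraction of plasma, LC−MS/MS quantification. AUC0−t by trapezoidal method to the last measurable concentration.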

[6] = Metabolic stability in human liver microsomes assessed as half life; type: ADME, Microsome
[7] = Metabolic stability in rat liver microsomes assessed as half life; type: ADME, Microsome
[8] = Metabolic stability in dog liver microsomes assessed as intrinsic clearance; type: ADME, Canis lupus familiaris, Microsome; details: read-out: CLH
[9] = Metabolic stability in rat liver microsomes assessed as intrinsic clearance; type: ADME, Microsome; details: read-out: CLH
[10] = target: T1, Potassium voltage-gated channel subfamily KQT member 1 (Homo sapiens, UniProt P51787); assay: Agonist activity at human KCNQ1 channel expressed in CHO cells assessed as amplitude change of outward current at 0.1 uM by patch clamp method; type: cell-based
T1 sequence (P51787 whole entry): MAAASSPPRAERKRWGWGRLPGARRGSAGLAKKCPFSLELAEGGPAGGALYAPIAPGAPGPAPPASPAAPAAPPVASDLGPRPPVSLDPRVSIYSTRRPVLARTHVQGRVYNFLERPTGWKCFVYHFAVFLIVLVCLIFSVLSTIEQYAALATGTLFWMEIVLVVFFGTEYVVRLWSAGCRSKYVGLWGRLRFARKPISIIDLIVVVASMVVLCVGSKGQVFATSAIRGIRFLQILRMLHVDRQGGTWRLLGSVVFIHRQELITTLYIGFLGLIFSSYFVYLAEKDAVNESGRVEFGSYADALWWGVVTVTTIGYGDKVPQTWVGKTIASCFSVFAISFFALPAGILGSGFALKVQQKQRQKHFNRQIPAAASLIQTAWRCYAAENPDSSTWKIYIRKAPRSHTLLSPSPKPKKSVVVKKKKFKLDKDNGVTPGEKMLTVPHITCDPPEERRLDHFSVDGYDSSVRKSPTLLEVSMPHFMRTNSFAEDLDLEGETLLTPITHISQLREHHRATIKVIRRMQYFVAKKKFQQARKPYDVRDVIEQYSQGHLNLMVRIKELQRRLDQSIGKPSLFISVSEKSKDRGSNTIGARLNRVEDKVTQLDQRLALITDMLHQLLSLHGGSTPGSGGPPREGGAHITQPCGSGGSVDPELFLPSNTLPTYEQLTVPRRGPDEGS
Summary of the method: (§2)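 Whole-cell patch clamp at room temperature on CHO cells (DMEM/F12, 10% FBS) transiently co-transfected with EGFP and hKCNQ1, rKCNQ2, rKCNQ3 A278T, hKCNQ4 or hKCNQ5; KCNQ2/3 at 1:1 cDNA ratio. Pipette solution 145 mM KCl, 5 mM MgATP, pH 7.3; bath 140 mM NaCl, 5 mM KCl, pH 7.4, under perfusion. V1/2 from Boltzmann fits; I/I0 is current amplitude with versus without compound; n = 4−6.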

[11] = target: Potassium voltage-gated channel subfamily KQT member 2 (Rattus norvegicus) (UniProt O88943); assay: Agonist activity at rat KCNQ2 channel expressed in CHO cells assessed as shift of half voltage of maximal activation at 0.1 uM by patch clamp method; type: cell-based; details: filed as agonist; summary of the method: as §2
Potassium voltage-gated channel subfamily KQT member 2 (Rattus norvegicus), sequence (O88943 whole entry): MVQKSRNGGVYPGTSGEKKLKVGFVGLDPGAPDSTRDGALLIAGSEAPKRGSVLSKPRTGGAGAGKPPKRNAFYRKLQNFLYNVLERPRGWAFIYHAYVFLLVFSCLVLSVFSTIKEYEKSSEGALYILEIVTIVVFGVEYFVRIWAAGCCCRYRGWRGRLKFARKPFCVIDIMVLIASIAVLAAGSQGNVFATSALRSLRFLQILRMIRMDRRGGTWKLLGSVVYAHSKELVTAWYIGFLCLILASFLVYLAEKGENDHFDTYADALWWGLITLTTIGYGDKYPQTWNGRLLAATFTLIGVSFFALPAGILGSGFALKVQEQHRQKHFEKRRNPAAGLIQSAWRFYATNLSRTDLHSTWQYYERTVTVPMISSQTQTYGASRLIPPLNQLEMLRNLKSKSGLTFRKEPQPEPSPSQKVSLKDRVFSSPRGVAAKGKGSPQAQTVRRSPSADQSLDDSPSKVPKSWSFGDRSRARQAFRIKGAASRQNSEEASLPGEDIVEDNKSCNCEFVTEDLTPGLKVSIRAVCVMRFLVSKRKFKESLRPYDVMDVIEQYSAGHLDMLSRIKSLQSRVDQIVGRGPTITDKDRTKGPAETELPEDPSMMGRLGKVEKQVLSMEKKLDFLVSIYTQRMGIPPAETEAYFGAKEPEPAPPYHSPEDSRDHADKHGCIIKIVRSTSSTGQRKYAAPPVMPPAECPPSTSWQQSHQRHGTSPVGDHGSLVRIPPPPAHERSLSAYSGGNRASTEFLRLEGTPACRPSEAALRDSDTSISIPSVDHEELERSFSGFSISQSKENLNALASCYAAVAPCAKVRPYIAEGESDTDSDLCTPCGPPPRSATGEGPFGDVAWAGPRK

Brain = assay: Anticonvulsant activity in MES induced Kunming mouse model of seizure assessed as EC50 in brain; type: functional, tissue-based
[12] = target: T1, Potassium voltage-gated channel subfamily KQT member 1; assay: Agonist activity at human KCNQ1 channel expressed in CHO cells assessed as shift of half voltage of maximal activation at 10 uM by patch clamp method; type: cell-based; summary of the method: as §2
[13] = target: Potassium voltage-gated channel subfamily KQT member 5 (Homo sapiens) (UniProt Q9NR82); assay: Agonist activity at human KCNQ5 channel expressed in CHO cells assessed as shift of half voltage of maximal activation at 10 uM by patch clamp method; type: cell-based; details: filed as agonist; summary of the method: as §2
Potassium voltage-gated channel subfamily KQT member 5 (Homo sapiens), sequence (Q9NR82 whole entry): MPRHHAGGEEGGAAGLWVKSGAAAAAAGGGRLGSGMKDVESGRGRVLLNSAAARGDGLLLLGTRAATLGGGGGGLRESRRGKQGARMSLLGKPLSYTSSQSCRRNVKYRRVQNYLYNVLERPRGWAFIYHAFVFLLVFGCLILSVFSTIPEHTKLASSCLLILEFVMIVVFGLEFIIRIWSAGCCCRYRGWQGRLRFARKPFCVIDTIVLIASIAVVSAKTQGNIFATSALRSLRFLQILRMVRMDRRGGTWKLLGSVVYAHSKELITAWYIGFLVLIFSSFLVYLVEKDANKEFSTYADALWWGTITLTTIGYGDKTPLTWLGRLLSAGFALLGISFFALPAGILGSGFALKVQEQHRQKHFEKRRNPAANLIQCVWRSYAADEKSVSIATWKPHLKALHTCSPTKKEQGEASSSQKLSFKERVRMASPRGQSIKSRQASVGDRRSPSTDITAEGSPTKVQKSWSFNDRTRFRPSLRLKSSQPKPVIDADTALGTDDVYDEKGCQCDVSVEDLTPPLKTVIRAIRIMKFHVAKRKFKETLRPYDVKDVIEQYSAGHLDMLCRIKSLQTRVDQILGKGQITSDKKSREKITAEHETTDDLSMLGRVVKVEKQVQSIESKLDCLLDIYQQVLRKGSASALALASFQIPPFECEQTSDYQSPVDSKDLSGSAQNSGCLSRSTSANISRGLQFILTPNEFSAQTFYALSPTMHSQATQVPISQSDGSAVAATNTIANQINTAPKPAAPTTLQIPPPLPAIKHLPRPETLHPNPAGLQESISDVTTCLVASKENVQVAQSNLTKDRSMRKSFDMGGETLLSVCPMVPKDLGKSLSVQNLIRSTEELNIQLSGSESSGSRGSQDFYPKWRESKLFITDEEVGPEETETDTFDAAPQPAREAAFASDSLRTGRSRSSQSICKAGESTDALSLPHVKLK

[14] = Neurotoxicity in Kunming mouse assessed as motor impairment rate at 300 mg/kg, po after 1 hr by rotarod test; type: toxicity, organism-based; details: in vivo
Summary of the method: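 Male KM mice dosed intragastrically with compound freshly suspended in 0.5% CMC-Na. Rotarod performance scored 1 h after dosing as the fraction of animals showing motor impairment. Fisher's exact test versus vehicle; TD50 from nonlinear dose−response fit.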

Row | Compound | Cmax [1] [ng/mL] | AUC(0-t) at 24 h [2] [ng·h/mL] | AUC(0-t) at 24 h [3] [ng·h/mL] | Cmax [4] [ng/mL] | AUC(0-t) at 24 h [5] [ng·h/mL] | half-life [6] [min] | half-life [7] [min] | CLint scaled [8] [mL/min/kg] | CLint scaled [9] [mL/min/kg] | Activity [10] | Activity [11] [mV] | EC50 (Brain) [nM] | Activity [12] [mV] | Activity [13] [mV] | Activity [14] [%]
1 | C#CCN(Cc1ccc(F)cc1)c1cc(C)c(NC(=O)OC)c(C)c1 | 134 | 716 | 531 | 162 | 1920 | 27.7 | 23.7 | 97.2 | 105 | 0.99 | -35.6 | 70 |  |  | 
2 | CCOC(=O)Nc1ccc(NCc2ccc(F)cc2)cc1N [EZOGABINE] |  |  |  |  |  |  |  |  |  |  |  |  | -8.03 | 0.09 | 100
